Data reported in publication PMC4050191 (FEBS Open Bio, 2014).
Read-outs that look alike come from different tables or passages of the source. Blank lines part the entries; values can stand above or below the substance they belong to.

Assays:
C-HsCen1-T138E = assay: ITC, peptide binding to C-HsCen1-T138E; parameters: species or system human; conditions: C-HsCen1-T138E versus C-HsCen1; +Ca2+ (Fig. S3)
How it was run: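 Binding measured by ITC at 30 °C. Cell contained E. coli-expressed, heat-treated, chromatographically purified centrin at 10 μM. N-acetylated, C-amidated target peptide at 100 μM was injected in 8–10 μL steps. Buffer was 50 mM MOPS, 100 mM NaCl, pH 7.5 with 1 mM CaCl₂. The first 2 μL injection was discarded. Baseline-corrected integrated heats were fitted for n, Ka and ΔH. Peptide-into-buffer injections gave dilution heat.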

[1] = target: C-terminal domain of human centrin 1 T138E (human); assay: ITC
[2] = target: C-terminal domain of human centrin 1 T138D (human); assay: ITC
[3] = target: C-terminal domain of human centrin 1 T138E (human); assay: ITC; remark: listed apart in the source
[4] = target: C-terminal domain of human centrin 1 T138D (human); assay: ITC; remark: listed apart in the source
C-HsCen2-T138D = assay: ITC, peptide binding to C-HsCen2 T138D; parameters: species or system human; conditions: versus C-HsCen2 wild type
How it was run: (§1)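 Recombinant human centrin (full-length or C-terminal domain; Asp variants made by double-PCR mutagenesis) was expressed in E. coli BL21(DE3), heat-treated at 63 °C, then purified by ion-exchange, phenyl and gel-filtration chromatography. ITC at 30 °C: 10 μM centrin titrated with 100 μM N-acetylated, C-amidated peptide in 50 mM MOPS, 100 mM NaCl, pH 7.5, plus 1 mM CaCl₂ or 2 mM EDTA. Dilution heats subtracted; data fitted for n, Ka and ΔH.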

[5] = system: HsC1P (human centrin 1 phosphorylated by CK2 at T138); assay: ITC, peptide binding to CK2-phosphorylated HsCen1; conditions: EDTA / absence of Ca2+; phosphorylated versus unphosphorylated centrin 1
C-HsCen2 T138D-S158D = assay: ITC, peptide binding to C-HsCen2 T138D-S158D; parameters: species or system human; conditions: versus C-HsCen2 wild type
How it was run: as §1

C-HsCen1-T138D = assay: ITC, peptide binding to C-HsCen1-T138D; parameters: species or system human; conditions: EDTA; C-HsCen1-T138D versus C-HsCen1
How it was run: as §1

[6] = system: HsCen1 (full-length human centrin 1); assay: ITC, peptide binding to full-length HsCen1; conditions: centrin 1; +Ca2+ versus EDTA
How it was run: as §1

C-HsCen2-S158D = assay: ITC, peptide binding to C-HsCen2 S158D; parameters: species or system human; conditions: absence of Ca2+; versus C-HsCen2 wild type
How it was run: as §1

[7] = system: HsCen1-T138D (phosphomimetic human centrin 1); assay: ITC, peptide binding to HsCen1-T138D; conditions: EDTA; HsCen1-T138D versus HsCen1

factor of decrease of affinity by the T138E mutation (C-HsCen1-T138E): 7
Substance: 325-MAVATGSWDSFLKIWN-340 [Trd]

Ka [1]: 9.03e+06 M⁻¹ | Ka [2]: 3.34e+07 M⁻¹ | dH [2]: -23.6 kcal/mol | Ka [3]: 430000 M⁻¹ | dH [3]: -32.6 kcal/mol | Ka [4]: 4.55e+06 M⁻¹ | dH [4]: -30.2 kcal/mol
Substance: P17-XPC, 17-residue peptide of human XPC

factor of reduction of affinity by the T138D mutation (C-HsCen2-T138D; absence of Ca2+): 3 | factor of reduction of affinity by the T138D mutation (C-HsCen2-T138D; presence of Ca2+): 2 | factor of reduction of binding by phosphorylation at T138 [5]: 10 | factor of reduction of affinity by the T138D-S158D double mutation (C-HsCen2 T138D-S158D; absence of Ca2+): 9 | factor of reduction of affinity by the T138D-S158D double mutation (C-HsCen2 T138D-S158D; presence of Ca2+): 2 | factor of decrease of affinity by the T138D mutation (C-HsCen1-T138D): 2 | factor of increase of binding by the presence of Ca2+ [6]: 5 | factor of reduction of affinity by the S158D mutation (C-HsCen2-S158D): 3.7 | factor of reduction of binding by the T138D phosphomimetic mutation [7]: 4
Substance: 846-NWKLLAKGLLIRERLKR-863 [P17-XPC]
